KCNK9 block: human KCNK9 channel inhibition | 310,000 tested, 1.2% active | B-score at 10 µM | Q9NPC2 | HEK293 KCNK9, FluxOR thallium flux fluorescence; active compounds read low;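 active = ratio B-score over 3 SD below the library mean, with starting fluorescence within 5 SD of its mean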;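 also: negative B-score means less thallium flux so channel inhibition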
KCNQ1 pot: potentiators or activators of human KCNQ1 potassium channel | P51787 | CHO-K1 KCNQ1, thallium flux FluxOR fluorescence; active compounds read high | B-score at 10 µM | 310,000 tested, 0.35% active | AID 2648;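 active = fluorescence ratio B-score, a plate-corrected score, at least three library SD, with initial intensity B-score within 5 SD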
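Medium – assay buffer, equal DMSO in all wells · Material – CHO-K1 cell line with stable KCNQ1 potassium channel expression · Signal – kinetic FluxOR thallium fluorescence, 10-s 1-Hz baseline, 110-s post-stimulus read · Compound – single concentration per compound, DMSO matched to controls · Schedule – 37 °C overnight plating, 90-min dark dye load, 20-min compound pretreatment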
KCNQ1 block: blocks the human KCNQ1 potassium channel; P51787; CHO-K1 KCNQ1, FluxOR thallium flux fluorescence; active compounds read high; B-score at 10 µM; 310,000 tested, 1.3% active; AID 2642;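 active = compounds whose thallium flux B-score, printed positive for inhibition, exceeds three library SD while starting fluorescence stays within three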;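 also: channel opened by potassium depolarization with thallium stimulus after 20 min compound exposure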
Kir21 block: blocks the mouse Kir2.1 inward-rectifier potassium channel; P35561; HEK293-Kir2.1, FluxOR thallium flux fluorescence; active compounds read low; B-score at 10 µM; 310,000 tested, 0.85% active; AID 1672;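 active = fluorescence ratio B-score at or below minus 3 SD of library scores, with starting-brightness B-score within 2 SD, cut at about -4.2 in these data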;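 also: channel flux triggered by added potassium and thallium sulfate stimulus; B-score of peak minus minimum fluorescence over baseline after thallium stimulus; more negative B-score means stronger Kir2.1 block with less thallium influx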
Target sequence (P35561 whole entry, looked up): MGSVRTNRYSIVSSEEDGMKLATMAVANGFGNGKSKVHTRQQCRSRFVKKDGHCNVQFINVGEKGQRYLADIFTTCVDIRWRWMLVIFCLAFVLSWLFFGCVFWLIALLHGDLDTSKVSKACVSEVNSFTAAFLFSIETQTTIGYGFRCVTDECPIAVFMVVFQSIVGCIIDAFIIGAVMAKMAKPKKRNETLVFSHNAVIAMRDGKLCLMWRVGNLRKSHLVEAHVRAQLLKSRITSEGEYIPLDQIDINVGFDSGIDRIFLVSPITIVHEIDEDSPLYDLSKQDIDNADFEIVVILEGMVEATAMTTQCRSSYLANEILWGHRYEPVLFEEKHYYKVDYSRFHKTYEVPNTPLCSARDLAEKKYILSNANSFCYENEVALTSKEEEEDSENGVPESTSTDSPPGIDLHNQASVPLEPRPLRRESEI
hERG rescue: shields human hERG channel from block by proarrhythmic agents. AID 1511. CHO-hERG, FluxOR thallium flux, dofetilide IC70 present. 310,000 tested, 0.51% active. activation (rescue from dofetilide block), less the hit threshold, % at 10 µM. Q12809;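 active = activation above the mean of controls blocked by dofetilide plus 5 SD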;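 also: thallium influx through hERG after potassium depolarization seen as dye fluorescence rise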
KCNK3 block: human KCNK3 channel inhibition, primary screen; O14649; CHO-KCNK3 thallium flux, FluxOR fluorescence; active compounds read low; B-score at 10 µM; 340,000 tested, 0.84% active; AID 602410;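 active = B-score under library mean minus 4 SD, starting fluorescence ratio at most library mean plus 5 SD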;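 also: more negative B-score means stronger inhibition of thallium flux through KCNK3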
* = called active by the depositor; i = inactive; / = no result shown. In the library only some 3.7% were active in any assay of this set; here they are far more common.

SMILES	KCNK9 block	KCNQ1 pot	KCNQ1 block	Kir21 block	hERG rescue	KCNK3 block
CC(=O)Oc1c(-c2ccc(Br)o2)oc2ccccc2c1=O	i	113*	i	-0.31	40*	i
COc1ccc(OC)c(NC(=O)C(=O)NNC(=O)C23CC4CC(CC(C4)C2)C3)c1	i	10*	i	0.01	65*	i
Cc1ccc(C(=O)C[n+]2cc(-c3ccc(C)cc3)n3c2CCCCC3)cc1	i	i	14*	-2.5	-24	i
Cc1ccc(C(C)C)c(OCC(=O)Nc2ccc(N3CCOCC3)cc2N2CCOCC2)c1	/	/	/	/	/	i
O=C(Nc1ccc(Cl)cc1)C(Cl)C(=O)c1ccccc1 (stereo unspecified)	i	10*	i	-11*	-12	i
O=C(Cn1ncc(Cl)c(Cl)c1=O)NC(=O)NC1CCCCC1	/	/	/	/	/	i
O=C(COC(=O)c1ccc(S(=O)(=O)C(F)F)cc1)Nc1ccccc1C(=O)NC1CC1	/	/	/	/	/	i
CC(NCc1ccccc1)c1ccccc1O (stereo unspecified)	i	i	i	0	-7	i
CC(=O)/C=C/c1ccc2ccccc2n1	i	i	i	-4.8*	-15	i
CC(C)NC(=O)CN(Cc1ccc(F)cc1)C(=O)CCC(=O)Nc1nccs1	i	i	i	-1.6	-12	i
Cc1ccccc1Nc1nc(N)nc(CCl)n1	i	i	i	-1.8	-3	i
COc1ccc(-c2csc(Nc3ncccc3C)n2)cc1OC	i	i	i	-1.1	-3	i
Cc1ccc(NC(=O)c2oc3ccccc3c2COC(C)C)cc1S(=O)(=O)N1CCOCC1	/	/	/	/	/	-9.4*
O=C(Cc1cccs1)Nc1nc(-c2ccc(F)cc2F)cs1	-7.5*	i	i	0.29	-5	i
COc1ccc(-c2csc3ncnc(N4CCN(S(=O)(=O)c5cccc(C(F)(F)F)c5)CC4)c23)cc1	-7.1*	i	i	1.6	-12	i
Cc1ccc(C)c(NC(=S)NCCc2ccc(F)cc2)c1	i	i	i	-4.5*	-4	i
Nc1ncc2[nH]c(N)nc2n1	/	/	/	/	/	i
CC(=O)[C@]1(O)Cc2c(O)c3c(c(O)c2[C@@H](O[C@H]2C[C@H](N)[C@H](O)[C@H](C)O2)C1)C(=O)c1ccccc1C3=O	i	i	21*	-12	-49	/
CCCCn1c(=N)n(CCOc2ccc(C)cc2)c2ccccc21	i	i	i	-4.6*	-11	i
COCCCn1c(=S)[nH]c2sc3c(c2c1=O)CCCS3	i	i	i	-0.56	19*	i
O=C(Nc1ccc(Cl)cc1)c1cccs1	-7.2*	i	i	0.61	-14	i
COCCN(C(=O)c1cccc(-n2cnnn2)c1)c1c(N)n(CC(C)C)c(=O)[nH]c1=O	i	i	i	-2.9	-10	i
COc1ccccc1C(=O)n1nc(-c2ccccc2)nc1NCc1ccco1	-7.7*	i	i	-1.8	-14	i
CC(C)(C)c1ccc(-c2nnc(SCC(=O)NC3CC3)o2)cc1	/	/	/	/	/	i
O=[N+]([O-])c1cccc(NC(=S)NCCc2ccccc2)c1	i	i	8*	1.2	-15	i
SMILES	KCNK9 block	KCNQ1 pot	KCNQ1 block	Kir21 block	hERG rescue	KCNK3 block
CCCN1CCC(=O)N(CCSc2ccccc2)CC1	i	i	i	0.81	2	i
Cc1cccc(NC(=O)C(=O)NNC(=O)c2ccc(C(C)(C)C)cc2)c1	i	73*	i	-0.36	37*	i
C=CCn1c(SCc2ccc(C#N)cc2)nnc1-c1cccc(Cl)c1	i	i	i	-11*	-16	i
O=C(O)COc1ccc(/C=C/c2nc(-c3ccccc3O)n[nH]2)cc1	i	i	i	0.59	-7	i
CCc1ccc(-n2c(SCC(=O)NC3CCS(=O)(=O)C3)nc3ccccc3c2=O)cc1 (stereo unspecified)	/	/	/	/	/	i
COc1ccc(Nc2ccnc(Nc3ccc(OC)cc3)n2)cc1	i	i	i	-6.5*	-13	i
CCOc1ccc(C(=O)Nc2cccc3cccnc23)cc1	i	i	i	1.3	-7	i
COc1cc(OC)cc(C(=O)NCC(=O)OCc2ccc(Cl)c(Cl)c2)c1	/	/	/	/	/	i
C=CCN(CC=C)C(=S)NC(=O)c1ccc([N+](=O)[O-])cc1	i	10*	i	-0.1	42*	i
COC(=O)C1=C(C(=O)OC)[C@@H]2N(Cc3ccccc3)c3ccccc3[C@@]23C[C@@H](C(=O)OC)N(C(=O)CC(C)C)C3=N1	-7.9*	i	i	-0.41	-4	i
CCn1c2ccccc2c2cc(CNCc3ccc(OC)cc3OC)ccc21	i	i	i	-9.8*	-37	i
CCC(NCc1cccnc1)c1ccc(OC)c(OC)c1 (stereo unspecified)	/	/	/	/	/	i
COc1ccc2c(c1)sc1nc(=O)ccn12	i	i	i	1.1	-11	i
C=CCn1c(SCC(=O)NCC2CCCO2)nc2sc(CC)cc2c1=O (stereo unspecified)	/	/	/	/	/	i
CC(C)(Oc1ccc(Cl)cc1)C(=O)N/N=C/c1cn[nH]c1-c1ccccc1	-7.2*	i	i	0.57	-6	i
O=C(NCc1nc2ccccc2[nH]1)C1=C[C@H](C2CCCCC2)C[C@H](OCc2ccc(CO)cc2)O1	i	i	i	-0.14	-7	i
O=C(NCc1ccc(F)cc1)c1cc2sccc2n1Cc1ccc(F)cc1	-10*	i	i	1.2	-9	/
Cc1ccc(COCCN2CCN(S(=O)(=O)c3ccc(C)cc3)CCC2=O)cc1	i	i	i	0.07	-5	i
CC(C)CCOC(=O)C[N+](C)(C)CCOC1CC2CCC1(C)C2(C)C (stereo unspecified)	i	i	i	-2.5	-12	i
COc1ccccc1OCC(O)Cn1c(=N)n(Cc2ccccc2)c2ccccc21 (stereo unspecified)	i	i	i	-4.6*	-18	i
Cc1nn(C)c(C)c1CNC(=O)Nc1ccc2c(c1)OCO2	i	i	i	1.1	7.4*	i
CSc1ccc(CN2CCC(Oc3cccc(C(=O)N4CCCC4)c3)CC2)cc1	i	i	i	-4.6*	-8	i
CCN(CC)CCNC(=O)COc1ccc(OC)cc1	i	i	i	0.04	-7	i
Cc1ccc(/C=N/NC(=O)c2cccc(NC(=O)c3ccccc3Cl)c2)o1	i	i	i	1	-12	i
CC1CCc2ccccc2N1CC(=O)Nc1cccc(S(=O)(=O)N2CCCC2)c1 (stereo unspecified)	/	/	/	/	/	i

Source: PubChem
